Test results as given in ChEMBL document CHEMBL3124924, “Bifunctional ethyl 2-amino-4-methylthiazole-5-carboxylate derivatives: synthesis and in vitro biological evaluation as antimicrobial and anticancer agents” (2014).
Values after ≈ are worked out from the molar mass of the structure shown. Active and inactive are the calls of the source. The rule behind the calls is not given here.

Columns and labels:
Candida albicans [1] = test: Antifungal activity against Candida albicans ATCC 10231 assessed as growth inhibition at 1 mg/mL after 48 hrs by agar-cup diffusion method; format: functional; conditions: ATCC 10231, 48 h, read-out: DIZ
Procedure, shortened: (§1)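 Agar-cup diffusion: 1 mL of 6 h broth culture seeded per 100 mL molten sterile agar at 45 °C and poured into plates. 8 mm cups cut, each filled with 0.1 mL of 1 mg/mL test solution. Incubated 37 °C for 24 h, 48 h for C. albicans. DMSO control per organism. Inhibition zone diameter in mm, mean of three measurements.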

Escherichia coli [2] = test: Antibacterial activity against Escherichia coli ATCC 25922 assessed as growth inhibition at 1 mg/mL after 24 hrs by agar-cup diffusion method; format: functional; conditions: ATCC 25922, 24 h, read-out: DIZ; procedure, shortened: as §1
Bacillus spizizenii [3] = test: Antibacterial activity against Bacillus subtilis ATCC 6633 assessed as growth inhibition at 1 mg/mL after 24 hrs by agar-cup diffusion method; format: functional; conditions: ATCC 6633, 24 h, read-out: DIZ; procedure, shortened: as §1
Aspergillus niger = test: Antifungal activity against Aspergillus niger assessed as growth inhibition at 1 mg/mL after 24 hrs by agar-cup diffusion method; format: functional, organism-based; procedure, shortened: as §1
Candida albicans [4] = test: Fungicidal activity against Candida albicans ATCC 10231 after 18 hrs; format: functional; conditions: ATCC 10231, 18 h
Procedure, shortened: (§2)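 Continuation of the broth-dilution MIC test. A loopful from each tube without visible growth spread on a quarter of a Mueller-Hinton agar plate and incubated 18 h. Lowest concentration giving no growth on subculture taken as the MBC.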

Candida albicans [5] = test: Antifungal activity against Candida albicans ATCC 10231 assessed as growth inhibition after 48 hrs by two-fold serial dilution assay; format: functional; conditions: ATCC 10231, 48 h
Procedure, shortened: (§3)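 Twofold serial broth dilution run on compounds giving inhibition zones of 13 mm or more. Organisms pre-grown in suitable broth at 37 °C, 24 h for bacteria and 48 h for fungi. Dilution series 200, 100, 50, 25, 12.5, 6.25. Each 5 mL tube inoculated with 0.1 mL and incubated 37 °C for 48 h. Tubes scored for presence or absence of growth.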

Bacillus spizizenii [6] = test: Bactericidal activity against Bacillus subtilis ATCC 6633 after 18 hrs; format: functional; conditions: ATCC 6633, 18 h; procedure, shortened: as §2
Bacillus spizizenii [7] = test: Antibacterial activity against Bacillus subtilis ATCC 6633 assessed as growth inhibition after 48 hrs by two-fold serial dilution assay; format: functional; conditions: ATCC 6633, 48 h; procedure, shortened: as §3
Staphylococcus aureus [8] = test: Bactericidal activity against Staphylococcus aureus ATCC 6538 after 18 hrs; format: functional; conditions: ATCC 6538, 18 h; procedure, shortened: as §2
Staphylococcus aureus [9] = test: Antibacterial activity against Staphylococcus aureus ATCC 6538 assessed as growth inhibition after 48 hrs by two-fold serial dilution assay; format: functional; conditions: ATCC 6538, 48 h; procedure, shortened: as §3
Staphylococcus aureus [10] = test: Antibacterial activity against Staphylococcus aureus ATCC 6538 assessed as growth inhibition at 1 mg/mL after 24 hrs by agar-cup diffusion method; format: functional; conditions: ATCC 6538, 24 h, read-out: DIZ; procedure, shortened: as §1
Pseudomonas aeruginosa = test: Antibacterial activity against Pseudomonas aeruginosa ATCC 27853 assessed as growth inhibition at 1 mg/mL after 24 hrs by agar-cup diffusion method; format: functional; conditions: ATCC 27853, 24 h, read-out: DIZ; procedure, shortened: as §1
Escherichia coli [11] = test: Bactericidal activity against Escherichia coli ATCC 25922 after 18 hrs; format: functional; conditions: ATCC 25922, 18 h; procedure, shortened: as §2
Escherichia coli [12] = test: Antibacterial activity against Escherichia coli ATCC 25922 assessed as growth inhibition after 48 hrs by two-fold serial dilution assay; format: functional; conditions: ATCC 25922, 48 h; procedure, shortened: as §3

SMILES	zone of inhibition at 1000 µg/mL (Candida albicans [1]) [mm]	zone of inhibition at 1000 µg/mL (Escherichia coli [2]) [mm]	zone of inhibition at 1000 µg/mL (Bacillus spizizenii [3]) [mm]	growth inhibition (GI) (Aspergillus niger)	MFC (Candida albicans [4]) [µg/mL]	MIC (Candida albicans [5]) [µg/mL]	MBC (Bacillus spizizenii [6]) [µg/mL]	MIC (Bacillus spizizenii [7]) [µg/mL]	MBC (Staphylococcus aureus [8]) [µg/mL]	MIC (Staphylococcus aureus [9]) [µg/mL]	zone of inhibition at 1000 µg/mL (Staphylococcus aureus [10]) [mm]	zone of inhibition at 1000 µg/mL (Pseudomonas aeruginosa) [mm]	MBC (Escherichia coli [11]) [µg/mL]	MIC (Escherichia coli [12]) [µg/mL]
CCOC(=O)c1sc(NC(=O)CN2CCOCC2)nc1C	> 13	> 13	> 13	inactive	100 (≈ 319 µM)	100 (≈ 319 µM)	100 (≈ 319 µM)	100 (≈ 319 µM)	50 (≈ 160 µM)	50 (≈ 160 µM)	> 13	> 13		
CCOC(=O)c1sc(NC(=O)C(F)(F)F)nc1C	> 13	> 13	> 13	inactive	100 (≈ 354 µM)	100 (≈ 354 µM)	100 (≈ 354 µM)	100 (≈ 354 µM)	100 (≈ 354 µM)	100 (≈ 354 µM)	> 13	> 13	100 (≈ 354 µM)	100 (≈ 354 µM)
